Test results from ChEMBL document CHEMBL1165950, “Design and synthesis of new potent anticancer pyrazoles with high FLT3 kinase inhibitory selectivity” (Bioorg Med Chem, 2010).

Legend:
Type in all cases: functional
[1] = tested on: CAKI-1; assay: Cytotoxicity against human Caki1 cells assessed as cell growth at 0.001 uM after 48 hrs by sulforhodamine B assay; settings: CAKI-1, 48 h, read-out: Activity
[2] = tested on: SNB-19; assay: Cytotoxicity against human SNB19 cells assessed as cell growth at 0.01 uM after 48 hrs by sulforhodamine B assay; settings: SNB-19, 48 h, read-out: Activity
[3] = tested on: MDA-MB-468; assay: Growth inhibition of human MDA-MB-468 cells after 48 hrs by sulforhodamine B assay; settings: MDA-MB-468, 48 h
Procedure, shortened: (§1)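 NCI 60-cell screen, five-dose mode. Cells grown in RPMI 1640 with 5% FBS and 2 mM L-glutamine and plated at 5000-40,000 cells/well according to doubling time. After 24 h preincubation, a Tz plate was TCA-fixed. Five concentrations (10-fold or 1/2 log dilutions) were applied for 48 h at 37 °C. SRB staining read at 515 nm. IC50 taken from [(Ti-Tz)/(C-Tz)]×100 = 50.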

[4] = Growth inhibition of human […] cells after 48 hrs by sulforhodamine B assay; settings: for CC50: read-out: LC50 (the source's name); procedure, shortened: as §1
[5] = tested on: NCI-H522; assay: Cytotoxicity against human NCI-H522 cells assessed as cell growth at 10 uM after 48 hrs by sulforhodamine B assay; settings: NCI-H522, 48 h, read-out: Activity
[6] = tested on: K562; assay: Cytotoxicity against human K562 cells assessed as cell growth at 0.001 uM after 48 hrs by sulforhodamine B assay; settings: K562, 48 h, read-out: Activity
[7] = tested on: SK-MEL-28; assay: Cytotoxicity against human SK-MEL-28 cells assessed as cell growth at 10 uM; settings: read-out: Activity
Procedure, shortened: (§2)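 NCI-60 screen: cells grown in RPMI 1640 with 5% FBS and 2 mM L-glutamine, plated at 5000–40,000 cells/well according to doubling time, and preincubated 24 h at 37 °C, 5% CO2. The single 10 µM dose (DMSO stock) was added, then incubated 48 h. Cells were TCA-fixed and stained with 0.4% SRB, read at 515 nm, and growth % calculated against time-zero and control plates.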

[8] = tested on: PC-3; assay: Cytotoxicity against human PC3 cells assessed as cell growth at 100 nM after 48 hrs by sulforhodamine B assay; settings: PC-3, 48 h, read-out: Activity
[9] = tested on: OVCAR-5; assay: Growth inhibition of human OVCAR5 cells after 48 hrs by sulforhodamine B assay; settings: OVCAR-5, 48 h; for CC50: read-out: LC50 (the source's name); procedure, shortened: as §1
[10] = tested on: COLO 205; assay: Cytotoxicity against human COLO205 cells assessed as cell growth at 0.001 uM after 48 hrs by sulforhodamine B assay; settings: COLO 205, 48 h, read-out: Activity
Procedure, shortened: (§3)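 NCI-60 five-dose screen. Cells were grown in RPMI 1640 with 5% FBS and 2 mM L-glutamine, plated at 5000–40,000 cells/well and preincubated for 24 h. Time-zero plates were TCA-fixed. DMSO-solubilized drug was added at five concentrations (10-fold or ½-log serial dilutions) for 48 h at 37 °C, 5% CO2. Cells were TCA-fixed, stained with 0.4% SRB and read at 515 nm. Percent growth used time-zero, control and test absorbances.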

[11] = tested on: U-251; assay: Cytotoxicity against human U251 cells assessed as cell growth at 100 nM after 48 hrs by sulforhodamine B assay; settings: U-251, 48 h, read-out: Activity
[12] = tested on: SF-268; assay: Growth inhibition of human SF268 cells after 48 hrs by sulforhodamine B assay; settings: SF-268, 48 h; for CC50: read-out: LC50 (the source's name); procedure, shortened: as §1
[13] = tested on: BT-549; assay: Cytotoxicity against human BT549 cells assessed as cell growth at 10 uM after 48 hrs by sulforhodamine B assay; settings: BT-549, 48 h, read-out: Activity; procedure, shortened: as §3
[14] = tested on: IGROV-1; assay: Cytotoxicity against human IGROV1 cells assessed as cell growth at 10 uM; settings: read-out: Activity
Procedure, shortened: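 Single-dose NCI-60 screen at 10 µM. Cells were grown in RPMI 1640 with 5% FBS and 2 mM L-glutamine, then treated for 48 h at 37 °C. Protein was measured by SRB staining with absorbance at 515 nm. Percentage growth was recorded, and inhibition percentage was calculated as 100 minus growth percentage.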

[15] = tested on: CCRF-CEM; assay: Cytotoxicity against human CCRF-CEM cells assessed as cell growth at 1 uM after 48 hrs by sulforhodamine B assay; settings: read-out: Activity; procedure, shortened: as §3
[16] = tested on: 786-0; assay: Cytotoxicity against human 786-0 cells assessed as cell growth at 0.01 uM after 48 hrs by sulforhodamine B assay; settings: 786-0, 48 h, read-out: Activity; procedure, shortened: as §3
[17] = tested on: SK-MEL-2; assay: Cytotoxicity against human SK-MEL-2 cells assessed as cell growth at 10 uM; settings: read-out: Activity; procedure, shortened: as §2
[18] = tested on: OVCAR-3; assay: Cytotoxicity against human OVCAR-3 cells assessed as cell growth at 0.001 uM after 48 hrs by sulforhodamine B assay; settings: OVCAR-3, 48 h, read-out: Activity
[19] = tested on: SK-MEL-5; assay: Cytotoxicity against human SK-MEL-5 cells assessed as cell growth at 10 uM after 48 hrs by sulforhodamine B assay; settings: SK-MEL-5, 48 h, read-out: Activity
[20] = tested on: UO-31; assay: Growth inhibition of human UO31 cells after 48 hrs by sulforhodamine B assay; settings: UO-31, 48 h; for CC50: read-out: LC50 (the source's name); procedure, shortened: as §1
[21] = tested on: SN12C; assay: Cytotoxicity against human SN12C cells assessed as cell growth at 100 nM after 48 hrs by sulforhodamine B assay; settings: read-out: Activity
[22] = tested on: IGROV-1; assay: Cytotoxicity against human IGROV1 cells assessed as cell growth at 1 uM after 48 hrs by sulforhodamine B assay; settings: IGROV-1, 48 h, read-out: Activity
[23] = tested on: M14; assay: Growth inhibition of human M14 cells after 48 hrs by sulforhodamine B assay; settings: M14, 48 h; procedure, shortened: as §1
[24] = tested on: CCRF-CEM; assay: Cytotoxicity against human CCRF-CEM cells assessed as cell growth at 10 uM after 48 hrs by sulforhodamine B assay; settings: read-out: Activity; procedure, shortened: as §3
[25] = tested on: KM12; assay: Cytotoxicity against human KM12 cells assessed as cell growth at 0.01 uM after 48 hrs by sulforhodamine B assay; settings: KM12, 48 h, read-out: Activity
[26] = tested on: HT-29; assay: Cytotoxicity against human HT-29 cells assessed as cell growth at 100 nM after 48 hrs by sulforhodamine B assay; settings: HT-29, 48 h, read-out: Activity
[27] = tested on: Malme-3M; assay: Cytotoxicity against human MALME-3M cells assessed as cell growth at 10 uM after 48 hrs by sulforhodamine B assay; settings: read-out: Activity
[28] = tested on: SN12C; assay: Cytotoxicity against human SN12C cells assessed as cell growth at 0.01 uM after 48 hrs by sulforhodamine B assay; settings: read-out: Activity
[29] = tested on: A549; assay: Cytotoxicity against human A549 cells assessed as cell growth at 100 nM after 48 hrs by sulforhodamine B assay; settings: A549, 48 h, read-out: Activity; procedure, shortened: as §3
[30] = tested on: HOP-92; assay: Cytotoxicity against human HOP92 cells assessed as cell growth at 10 uM after 48 hrs by sulforhodamine B assay; settings: HOP-92, 48 h, read-out: Activity

COc1cc(C)cc(-c2c(-c3ccnc(-c4ccc(N(C)C)cc4)c3)cnn2CC#N)c1
growth at 0.001 µM [1]: 124% | growth at 0.01 µM [2]: 44% | GI50 [3]: 0.0261 µM | LC50 (concentration giving 50% net cell kill) [3]: 1.04 µM | TGI [3]: 0.0798 µM | GI50 [4]: 0.266 µM | TGI [4]: 1.96 µM | CC50 [4]: > 100 µM | growth at 10 µM [5]: -52% | growth at 0.001 µM [6]: 104% | growth at 10 µM [7]: 42.1% | growth at 0.1 µM [8]: 11% | GI50 [9]: > 100 µM | TGI [9]: > 100 µM | CC50 [9]: > 100 µM | growth at 0.001 µM [10]: 98% | growth at 0.1 µM [11]: 6% | GI50 [12]: 0.302 µM | TGI [12]: > 100 µM | CC50 [12]: > 100 µM | growth at 10 µM [13]: -25% | growth at 10 µM [14]: 20.1% | growth at 1 µM [15]: 6% | growth at 0.01 µM [16]: 55% | growth at 10 µM [17]: 49.3% | growth at 0.001 µM [18]: 98% | growth at 10 µM [19]: -39% | GI50 [20]: 0.508 µM | TGI [20]: > 100 µM | CC50 [20]: > 100 µM | growth at 0.1 µM [21]: 28% | growth at 1 µM [22]: 9% | GI50 [23]: 0.0541 µM | TGI [23]: 0.483 µM | CC50 ([23]; read-out: LC50 (the source's name)): > 100 µM | growth at 10 µM [24]: 8% | growth at 0.01 µM [25]: 20% | growth at 0.1 µM [26]: -24% | growth at 10 µM [27]: 13% | growth at 0.01 µM [28]: 75% | growth at 0.1 µM [29]: 10% | growth at 10 µM [30]: -26%

COc1cc(C)cc(-c2nn(CC#N)cc2-c2ccc(-c3cccc(C(C)=O)c3)nc2)c1
growth at 0.001 µM [1]: 101% | growth at 0.01 µM [2]: 102% | GI50 [3]: 0.275 µM | LC50 (concentration giving 50% net cell kill) [3]: 52.3 µM | TGI [3]: 1.49 µM | GI50 [4]: 3.3 µM | TGI [4]: 18.6 µM | CC50 [4]: > 100 µM | growth at 10 µM [5]: -40% | growth at 0.001 µM [6]: 82% | growth at 10 µM [7]: 44.7% | growth at 0.1 µM [8]: 85% | GI50 [9]: 2.43 µM | TGI [9]: 33.9 µM | CC50 [9]: > 100 µM | growth at 0.001 µM [10]: 103% | growth at 0.1 µM [11]: 95% | GI50 [12]: 4.07 µM | TGI [12]: 81.4 µM | CC50 [12]: > 100 µM | growth at 10 µM [13]: -24% | growth at 10 µM [14]: 34.6% | growth at 1 µM [15]: 13% | growth at 0.01 µM [16]: 97% | growth at 10 µM [17]: 35.4% | growth at 0.001 µM [18]: 102% | growth at 10 µM [19]: -75% | GI50 [20]: 3.18 µM | TGI [20]: 58.2 µM | CC50 [20]: > 100 µM | growth at 0.1 µM [21]: 91% | growth at 1 µM [22]: 1% | GI50 [23]: 1.17 µM | TGI [23]: 3.3 µM | growth at 10 µM [24]: 12% | growth at 0.01 µM [25]: 96% | growth at 0.1 µM [26]: 99% | growth at 10 µM [27]: -1% | growth at 0.01 µM [28]: 88% | growth at 0.1 µM [29]: 91% | growth at 10 µM [30]: -17%
